Test results reported in ChEMBL document CHEMBL1150226, “Cytotoxic constituents from leaves of Aglaia elliptifolia” (2001).
Values after ≈ are worked out from the molar mass of the structure shown.

How the values were obtained:
Assay type in all cases: functional
Settings in all cases: read-out: ED50 (the source's name)
P388 = experiment: Cytotoxicity against mouse P388 cells
Procedure, shortened: (§1)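 KB and P-388 cells supplied by an academic laboratory (University of Illinois at Chicago); the assay protocol itself is given only by reference to earlier work.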

A549 = experiment: Cytotoxicity against human A549 cells
Procedure, shortened: (§2)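 Cell lines obtained from the American Type Culture Collection; the assay protocol itself is given only by reference to earlier work.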

HL-60 = experiment: Cytotoxicity against human HL60 cells; procedure, shortened: as §2
HT-29 = experiment: Cytotoxicity against human HT-29 cells; procedure, shortened: as §2
KB = experiment: Cytotoxicity against human KB cells; procedure, shortened: as §1

Question: Which EC50 (P388) does the source give for `COc1ccc([C@@]23Oc4cc(OC)cc(OC)c4[C@]2(O)[C@H](O)[C@H](C(=O)O)[C@H]3c2ccccc2)cc1` [ROCAGLOIC ACID] here?
Answer: Its EC50 is 0.0012 µg/mL (≈ 0.00251 µM).

Question: What about the EC50 (A549) of the same molecule?
Answer: The EC50 was 0.00074 µg/mL (≈ 0.00155 µM).

Question: And the EC50 (HL-60)?
Answer: Its EC50 is 0.00084 µg/mL (≈ 0.00176 µM).

Question: And the EC50 (HT-29)?
Answer: The EC50 was 0.00084 µg/mL (≈ 0.00176 µM).

Question: What about the EC50 (KB) of the same molecule?
Answer: Its EC50 is 0.0023 µg/mL (≈ 0.00481 µM).

Question: Which results are given for `C/C=C(\C)C(=O)N[C@@H]1CCCN1C(=O)[C@@H]1[C@@H](c2ccccc2)[C@]2(c3ccc(OC)cc3)Oc3cc(OC)cc(OC)c3[C@@]1(O)[C@@H]2O` [ELLIPTIFOLINE]?
Answer: EC50 (P388): 3.41 µg/mL (≈ 5.42 µM); EC50 (A549): 18.9 µg/mL (≈ 30.1 µM); EC50 (HL-60): > 50 µg/mL; EC50 (HT-29): > 50 µg/mL; EC50 (KB): > 50 µg/mL

Question: Which EC50 (P388) does the source give for `C/C=C(\C)C(=O)NC(CCCO)NC(=O)/C=C/c1ccccc1` (stereo not given) here?
Answer: The EC50 was 3.62 µg/mL (≈ 11.4 µM).

Question: What about the EC50 (A549) of the same molecule?
Answer: The EC50 was greater than 50 µg/mL.

Question: What about the EC50 (HL-60) of the same molecule?
Answer: Its EC50 is 32.1 µg/mL (≈ 101 µM).

Question: And the EC50 (HT-29)?
Answer: Its EC50 is greater than 50 µg/mL.

Question: And the EC50 (KB)?
Answer: The EC50 was greater than 50 µg/mL.
